Source: ChEMBL document CHEMBL4680073, “Total Synthesis of Laspartomycin C and Characterization of Its Antibacterial Mechanism of Action” (J Med Chem, 2016)
In brackets after ≈: the same amount, converted by molar mass. Activity calls are given as the source filed them. The rule behind the calls is not given here. Bridge positions count the residues as written; N and C are the ends. Square brackets hold non-standard residues; d marks the D form. Peptide text beside a SMILES is read from it. * marks the point of attachment. Tetradecenoyl(2E,13-Me) = CC(C)CCCCCCCCC/C=C/C(=O)*; d(aThr) = C[C@@H](O)[C@@H](N)C(=O)O; dPip = O=C(O)[C@H]1CCCCN1; Dap = NC[C@H](N)C(=O)O

What was measured:
Staphylococcus simulans [1] = assay: Antibacterial activity against Staphylococcus simulans 22 assessed as inhibition of bacterial growth incubated for 16 hrs in presence of C15-PP by broth microdilution assay; assay type: functional, organism-based
How it was run: (§1)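 The antibiotic was pre-incubated with the cell wall precursor (e.g. UDP-GlcNAc, C55-PP, C55-P) before being given to the bacteria, with vancomycin as positive control.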

Staphylococcus simulans [2] = assay: Antibacterial activity against Staphylococcus simulans 22 assessed as inhibition of bacterial growth incubated for 16 hrs in presence of UDP-MurNAc-pp by broth microdilution assay; assay type: functional, organism-based; how it was run: as §1
Staphylococcus simulans [3] = assay: Antibacterial activity against Staphylococcus simulans 22 assessed as inhibition of bacterial growth incubated for 16 hrs in presence of C55-PP by broth microdilution assay; assay type: functional, organism-based; how it was run: as §1
Staphylococcus simulans [4] = assay: Antibacterial activity against Staphylococcus simulans 22 assessed as inhibition of bacterial growth incubated for 16 hrs in presence of C15-P by broth microdilution assay; assay type: functional, organism-based; how it was run: as §1
Staphylococcus simulans [5] = assay: Antibacterial activity against Staphylococcus simulans 22 assessed as inhibition of bacterial growth incubated for 16 hrs in presence of lipid I by broth microdilution assay; assay type: functional, organism-based; how it was run: as §1
Staphylococcus simulans [6] = assay: Antibacterial activity against Staphylococcus simulans 22 assessed as inhibition of bacterial growth incubated for 16 hrs in presence of lipid II by broth microdilution assay; assay type: functional, organism-based; how it was run: as §1
Staphylococcus simulans [7] = assay: Antibacterial activity against Staphylococcus simulans 22 assessed as inhibition of bacterial growth incubated for 16 hrs in presence of UDP-GlcNAc by broth microdilution assay; assay type: functional, organism-based; how it was run: as §1
Staphylococcus simulans [8] = assay: Antibacterial activity against Staphylococcus simulans 22 assessed as inhibition of bacterial growth incubated for 16 hrs in presence of C55-P by broth microdilution assay; assay type: functional, organism-based; how it was run: as §1
[9] = Binding affinity to calcium at 60 uM in pH 7.4 buffer by CD spectroscopy
Staphylococcus simulans [10] = assay: Antibacterial activity against Staphylococcus simulans 22 assessed as inhibition of bacterial growth incubated for 16 hrs in presence of 10 mM Ca2+ by broth microdilution assay; assay type: functional
How it was run: (§2)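 MICs were read in µg/mL against indicator strains S. aureus 29213 and S. simulans 22. The growth medium was supplemented with Ca2+ at 5.0 or 10 mM.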

[11] = Binding affinity to lipid II at 0.5 to 2 equiv in Ca2+-containing buffer incubated for 2 hrs by TLC-based binding assay; details: dose 0.5-2 equiv
[12] = Binding affinity to undecaprenyl phosphate (C55-P) at 0.5 to 2 equiv in Ca2+-containing buffer incubated for 2 hrs by TLC-based binding assay; details: dose 0.5-2 equiv
Staphylococcus aureus [13] = assay: Induction of UDP-MurNAc-pentapeptide accumulation in Staphylococcus aureus ATCC 29213 at 10 times MIC incubated for 60 mins by HPLC analysis; assay type: functional
[14] = Binding affinity to undecaprenyl phosphate (C55-P) assessed as reduction in lipid II synthesis at 0.5 to 2 equiv in presence of UDP-GlcNAc, UDPMurNAc-pentapeptide and Micrococcus flavus membrane vesicles and measured after 2 hrs by TLC analysis; details: dose 0.5-2 equiv
How it was run: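 C55-P was pre-treated with the antibiotic over a range of concentrations. UDP-GlcNAc, UDP-MurNAc-pentapeptide and M. flavus membrane vesicles containing MraY and MurG were then added, and lipid II formation was monitored.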

Staphylococcus simulans [15] = assay: Antibacterial activity against Staphylococcus simulans 22 assessed as inhibition of bacterial growth incubated for 16 hrs in presence of 5 mM Ca2+ by broth microdilution assay; assay type: functional; how it was run: as §2
Staphylococcus aureus [16] = assay: Antibacterial activity against Staphylococcus aureus ATCC 29213 assessed as inhibition of bacterial growth incubated for 16 hrs by broth microdilution assay; assay type: functional; how it was run: as §2
Staphylococcus aureus [17] = assay: Antibacterial activity against Staphylococcus aureus ATCC 29213 assessed as inhibition of bacterial growth incubated for 16 hrs in presence of 10 mM Ca2+ by broth microdilution assay; assay type: functional
How it was run: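 MIC, read in µg/mL, was determined in growth medium supplemented with Ca2+ at a final 10 mM. The same strain was also tested at 5 mM Ca2+ to check how calcium level affects the MIC.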

[18] = Binding affinity to undecaprenyl phosphate (C55-P) in large unilamellar vesicles comprising 1,2-dioleoyl-sn-glycero-3-phosphocholine containing 1.5 mol % C55-P by ITC analysis
How it was run: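 Isothermal titration calorimetry: DOPC vesicles containing 1.5 mol% C55-P were titrated into the antibiotic solution in HEPES buffer with CaCl2. Heat was plotted against molar ratio.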

Structure (SMILES) | Activity (Staphylococcus simulans [1]) | Activity (Staphylococcus simulans [2]) | Activity (Staphylococcus simulans [3]) | Activity (Staphylococcus simulans [4]) | Activity (Staphylococcus simulans [5]) | Activity (Staphylococcus simulans [6]) | Activity (Staphylococcus simulans [7]) | Activity (Staphylococcus simulans [8]) | Activity [9] | MIC (Staphylococcus simulans [10]) | Activity [11] | Activity [12] | Activity (Staphylococcus aureus [13]) | Activity [14] | MIC (Staphylococcus simulans [15]) | MIC (Staphylococcus aureus [16]) | MIC (Staphylococcus aureus [17]) | Kd [18]
CCCCCCCCCC(=O)N[C@@H](Cc1c[nH]c2ccccc12)C(=O)N[C@H](CC(N)=O)C(=O)N[C@@H](CC(=O)O)C(=O)N[C@H]1CNC(=O)[C@@H](CC(=O)c2ccccc2N)NC(=O)[C@H](CCC(=O)O)NC(=O)[C@@H](CO)NC(=O)CNC(=O)[C@H](CC(=O)O)NC(=O)[C@@H](C)NC(=O)[C@H](CC(=O)O)NC(=O)[C@H](CCCN)NC(=O)CNC1=O | Active | Active | Active | Active | Active | Active | Active | Active | – | – | – | – | – | – | – | – | – | –
CCCCCCCCCC(=O)N[C@@H](Cc1c[nH]c2ccccc12)C(=O)N[C@H](CC(N)=O)C(=O)N[C@@H](CC(=O)O)C(=O)N[C@H]1CNC(=O)[C@@H](CC(=O)c2ccccc2N)NC(=O)[C@H](CCC(=O)O)NC(=O)[C@@H](CO)NC(=O)CNC(=O)[C@H](CC(=O)O)NC(=O)[C@@H](C)NC(=O)[C@H](CC(=O)O)NC(=O)[C@H](CCCN)NC(=O)[C@H]2CCCCN2C1=O | Active | Active | Active | Active | Active | Active | Active | Active | – | – | – | – | – | – | – | – | – | –
CCCCCCCCCC(=O)N[C@@H](Cc1c[nH]c2ccccc12)C(=O)N[C@H](CC(N)=O)C(=O)N[C@@H](CC(=O)O)C(=O)N[C@H]1CNC(=O)[C@H]2CCCN2C(=O)[C@H](CCC(=O)O)NC(=O)[C@@H](CO)NC(=O)CNC(=O)[C@H](CC(=O)O)NC(=O)[C@@H](C)NC(=O)[C@H](CC(=O)O)NC(=O)[C@H](CCCN)NC(=O)[C@H]2CCCCN2C1=O | Active | Active | Active | Active | Active | Active | Active | Active | Active | inactive | – | – | – | – | – | – | – | –
CCCCCCCCCC(=O)N[C@@H](Cc1c[nH]c2ccccc12)C(=O)N[C@@H](CC(N)=O)C(=O)N[C@@H](CC(=O)O)C(=O)N[C@@H]1C(=O)NCC(=O)N[C@@H](CCCN)C(=O)N[C@H](CC(=O)O)C(=O)N[C@H](C)C(=O)N[C@@H](CC(=O)O)C(=O)NCC(=O)N[C@H](CO)C(=O)N[C@@H]([C@@H](C)CC(=O)O)C(=O)N[C@@H](CC(=O)c2ccccc2N)C(=O)O[C@@H]1C | Active | Active | Active | Active | Active | Active | Active | Active | – | – | inactive | inactive | inactive | inactive | – | – | – | –
CCCCCCCCCC(=O)N[C@@H](Cc1c[nH]c2ccccc12)C(=O)N[C@H](CC(N)=O)C(=O)N[C@@H](CC(=O)O)C(=O)N[C@H]1CNC(=O)[C@@H](Cc2c[nH]c3ccccc23)NC(=O)[C@H](CCC(=O)O)NC(=O)[C@@H](CO)NC(=O)CNC(=O)[C@H](CC(=O)O)NC(=O)[C@@H](C)NC(=O)[C@H](CC(=O)O)NC(=O)[C@H](CCCN)NC(=O)CNC1=O | Active | Active | Active | Active | Active | Active | Active | Active | – | – | – | – | – | – | – | – | – | –
CCCCCCCCCC(=O)N[C@@H](Cc1c[nH]c2ccccc12)C(=O)N[C@H](CC(N)=O)C(=O)N[C@@H](CC(=O)O)C(=O)N[C@H]1CNC(=O)[C@H]2CCCN2C(=O)[C@H]([C@@H](C)CC)NC(=O)[C@@H]([C@@H](C)O)NC(=O)CNC(=O)[C@H](CC(=O)O)NC(=O)[C@@H](C)NC(=O)[C@H](CC(=O)O)NC(=O)CNC(=O)CNC1=O | Active | Active | Active | Active | Active | Active | Active | Active | – | – | – | – | – | – | – | – | – | –
CCCCCCCCCC(=O)N[C@@H](Cc1c[nH]c2ccccc12)C(=O)N[C@H](CC(N)=O)C(=O)N[C@@H](CC(=O)O)C(=O)N[C@@H]1C(=O)NCC(=O)N[C@@H](CCCN)C(=O)N[C@@H](CC(=O)O)C(=O)N[C@H](C)C(=O)N[C@@H](CC(=O)O)C(=O)NCC(=O)N[C@H](CO)C(=O)N[C@@H]([C@@H](C)CC(=O)O)C(=O)N[C@@H](CC(=O)c2ccccc2N)C(=O)O[C@@H]1C | – | – | – | – | – | – | – | – | – | ≤ 0.031 µg/mL | – | – | – | – | 0.031 µg/mL | 0.25 µg/mL (≈ 0.154 µM) | 0.125 µg/mL | –
CCCCCCCCCC(=O)N[C@@H](Cc1c[nH]c2ccccc12)C(=O)N[C@H](CC(N)=O)C(=O)N[C@@H](CC(=O)O)C(=O)N[C@H]1CNC(=O)[C@@H](Cc2c[nH]c3ccccc23)NC(=O)[C@H](CCC(=O)O)NC(=O)[C@@H](CO)NC(=O)CNC(=O)[C@H](CC(=O)O)NC(=O)[C@@H](C)NC(=O)[C@H](CC(=O)O)NC(=O)[C@H](CCCN)NC(=O)[C@H]2CCCCN2C1=O | Active | Active | Active | Active | Active | Active | Active | Active | – | – | – | – | – | – | – | – | – | –
CC[C@H](C)[C@@H]1NC(=O)[C@@H]([C@@H](C)O)NC(=O)CNC(=O)[C@H](CC(=O)O)NC(=O)CNC(=O)[C@H](CC(=O)O)NC(=O)CNC(=O)[C@H]2CCCCN2C(=O)[C@@H](NC(=O)[C@H](CC(=O)O)NC(=O)/C=C/CCCCCCCCCC(C)C)CNC(=O)[C@@H]2CCCN2C1=O ({Tetradecenoyl(2E,13-Me)}-D[Dap][dPip]GDGDG[d(aThr)]IP; lactam 2-C) | Active | – | inactive | inactive | – | – | – | inactive | – | ≤ 1 µg/mL | inactive | Active | Active | Dose-dependent effect | 4 µg/mL | 4 µg/mL (≈ 3.21 µM) | 2 µg/mL | 7.3 nM
CCCCCCCCCC(=O)N[C@@H](Cc1c[nH]c2ccccc12)C(=O)N[C@H](CC(N)=O)C(=O)N[C@@H](CC(=O)O)C(=O)N[C@H]1CNC(=O)[C@H]2CCCN2C(=O)[C@H]([C@@H](C)CC)NC(=O)[C@@H]([C@@H](C)O)NC(=O)CNC(=O)[C@H](CC(=O)O)NC(=O)[C@@H](C)NC(=O)[C@H](CC(=O)O)NC(=O)CNC(=O)[C@H]2CCCCN2C1=O | Active | Active | Active | Active | Active | Active | Active | Active | Active | inactive | – | – | – | – | – | – | – | –
CN[C@H](CC(C)C)C(=O)N[C@H]1C(=O)N[C@@H](CC(N)=O)C(=O)N[C@H]2C(=O)N[C@H]3C(=O)N[C@H](C(=O)N[C@H](C(=O)O)c4cc(O)cc(O)c4-c4cc3ccc4O)[C@H](O)c3ccc(c(Cl)c3)Oc3cc2cc(c3O[C@@H]2O[C@H](CO)[C@@H](O)[C@H](O)[C@H]2O[C@H]2C[C@](C)(N)[C@H](O)[C@H](C)O2)Oc2ccc(cc2Cl)[C@H]1O | – | inactive | – | – | inactive | inactive | – | – | – | – | – | – | – | – | – | – | – | –
